The full list was thinned out, with hits kept by preference.
INS promoter act – TRM-6 insulin promoter activation; TRM-6 cells, insulin promoter eGFP reporter, imaging; plate-scaled: unstimulated 0, stimulated control 100; activation, % at 2 µM; hit rate 0.81% among 130,000; AID 1296;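 active = activation at 2 µM above a set limit, confirmed on inspection of the cell images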;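 also: share of cells whose green reporter signal exceeds an intensity cutoff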
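System: human fetal islet-derived TRM-6 cells with tamoxifen-inducible insulin promoter–eGFP reporter; input: seeding density of 1,000 cells per well; buffer or medium: Low-glucose (5.5 mM) medium with tamoxifen; incubation: compound exposure 48 h, 37 °C; measured by: high-content imaging of fixed cells with Hoechst nuclear stain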
Hits are given with their value; . = inactive.

SMILES	INS promoter act
CC(O)(CS(=O)(=O)Cc1cccc(C(F)(F)F)c1)C(=O)Nc1cccc(C(F)(F)F)c1 (stereo unspecified)	.
CCN(CCCNC(=O)C1CCN(S(=O)(=O)N2CCOCC2)CC1)c1cccc(C)c1	.
CC(C)C(c1nnnn1C1CCCCC1)N1CCN(c2ncccn2)CC1 (stereo unspecified)	.
CC(=O)N(c1ccc2oc(=O)sc2c1)S(=O)(=O)c1cccs1	.
Cc1ccc(Cn2cc(/C=C/C(=O)O)c(-c3ccccc3)n2)cc1	.
CCN=C1SC(CC(N)=O)C(=O)N1CC (stereo unspecified)	.
Cc1nc2ccc(NC(=O)CCS(=O)(=O)c3ccc(Cl)cc3)cc2s1	.
C[n+]1cccc(C(=O)NCC2CCCO2)c1 (stereo unspecified)	.
N#Cc1c(NCCCO)nc(-c2ccccc2)c2c1CCCC2	.
CC(C)CCNC(=O)NC(=O)COC(=O)c1cc(S(=O)(=O)N2CCOCC2)ccc1N1CCCCC1	.
CN1CCN(S(=O)C23CC4CC(CC(C4)C2)C3)CC1 (stereo unspecified)	488.2
O=C(Nc1ccc2c(c1)oc1ccccc12)N1CCOCC1	.
CS(=O)(=O)N1CCc2cc(C(=O)OCC(=O)c3ccccc3)ccc21	.
O=C(Oc1c(CN2CCOCC2)cc(Cl)c2cccnc12)c1ccccc1	.
O=C(O)c1c[nH]c(=O)c2ccccc12	.
Cc1cc2c(OCC(O)CN3CCCC3)cccc2[nH]1 (stereo unspecified)	.
CSc1nsc(/C=C/Nc2ccc(C)c(C)c2)c1C#N	669
CC1Oc2ccccc2OC1C(=O)Nc1ccccn1 (stereo unspecified)	.
COc1ccc(N2CCN(C(=O)CSc3nc4c(c(=O)n(C)c(=O)n4C)n3C(C)C)CC2)cc1	.
CCN(C(=O)CCc1nc(-c2ccccc2F)no1)c1cc(OC)ccc1OC	.
CCOc1cccc(CNc2ccc(O)cc2)c1OCc1ccc(Cl)cc1Cl	91
c1ccc2[nH]c(CN3CCOCC3)nc2c1	.
CN(C)CCNC(=O)c1cccc(S(=O)(=O)Nc2ccccc2F)c1	.
CC(=NCCCNC1CCCCC1)C1=C(O)CC(C)(C)CC1=O	89
CC(Oc1ccc(C(=O)NCCc2ccccc2)cc1)C(=O)O (stereo unspecified)	.
SMILES	INS promoter act
Cc1ccccc1-c1nnn(CC(=O)Nc2cccc(S(N)(=O)=O)c2)n1	.
Cc1cc(C(=O)COC(=O)c2cc(Cl)ccc2N)c(C)n1Cc1ccco1	.
C/C(CC(=O)NCCCN1CCOCC1)=N\NC(=O)COc1cccc2ccccc12	.
C=CCNC(=O)COc1ccc(N(C)S(=O)(=O)c2ccc(NC(C)=O)cc2)cc1	.
Cc1cc(C(=O)NCCCn2ccnc2)sc1-c1ccccc1	530.8
CC(C)c1ccc(/C=C/C(=O)n2nnc3ccccc32)cc1	.
COC(=O)c1ccc(Oc2nc(Nc3ccccc3)nc(N(C)C)n2)cc1	585
CN(CC(=O)N1CCN(c2ccc(F)cc2)CC1)S(=O)(=O)c1ccc(F)cc1	79
CCOc1ccc(-c2nc(CSc3nnc(C)s3)cs2)cc1OC	.
CC(C)c1nc(-c2ccccc2)c(-c2ccccc2)[nH]1	.
O=C(Nc1nc2c(s1)CCc1ccccc1-2)c1ccco1	.
CCc1ccc(-c2nc(CN3CCCC(C(=O)NCCc4ccc(OC)c(OC)c4)C3)c(C)o2)cc1 (stereo unspecified)	121
Cc1cc(C)c(C)c(OCC(=O)N2CCOCC2)c1	.
Cc1ccc(-n2c(=O)c3ccccc3n(CC(=O)C(C)(C)C)c2=O)cc1	.
Cc1cc(C(=O)COC(=O)c2ccc([N+](=O)[O-])o2)c(C)n1CC1CCCO1 (stereo unspecified)	.
CCC(=O)NCCc1nc2cc(NC(=O)c3ccc(OC)cc3)ccc2n1C	.
Cc1nn(C)c(C)c1CS(=O)(=O)c1ccccc1	.
CCc1nnc(NC(=O)c2ccc3c(c2)C(=O)N(CC)C3=O)s1	.
O=C(NCc1cccnc1)c1ccc(NC(=O)c2ccco2)cc1	.
Cc1cc(C)c(OCCCCN(C)C)c(Br)c1	.
COc1ccc(Cc2nnc3c4cnn(C)c4ncn23)cc1	.
O=S(=O)(c1cc(F)cc(F)c1)N1CCN(c2ncccn2)CC1	.
COc1ccc(CNC(=O)C(c2ccco2)N(Cc2cccs2)C(=O)Cc2cccs2)cc1 (stereo unspecified)	80
Cc1ccc(Cn2cc(SCC(N)=O)c3ccccc32)cc1	.
CCNc1nc(NCC)n2c(SCC(=O)Nc3ccc(C(F)(F)F)cc3[N+](=O)[O-])nnc2n1	.
O=c1c2[nH]c3ccc(F)cc3c2ncn1C1CCCCC1	.
COc1ccc2c(c1)-c1ccccc1S(=O)(=O)N2C(C)=O	184
Cc1nnc2c(-c3ccccc3)nc3ccccc3n12	.

Bioassay records (PubChem BioAssay)
